# Shown are actives, neighbours in structure and some others; about 5.9% of the full set was active somewhere.
# hDAT+cocaine = changed human dopamine transporter uptake under cocaine IC80 | B-score at 10 µM | Q01959 | hit rate 1.3% among 110,000 | AID 449768 | LLC-PK1 hDAT cells, [14C]-dopamine uptake with cocaine IC80; actives deviate in either direction;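 active = Z score or B-score, a plate-position-corrected score, falls beyond the plate's 99.7% confidence bounds, in either direction; inactive = both scores lie inside the 99.7% bounds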;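 also: scored against the spread of the other compound wells on the same plate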
# Target sequence (Q01959 whole entry, looked up): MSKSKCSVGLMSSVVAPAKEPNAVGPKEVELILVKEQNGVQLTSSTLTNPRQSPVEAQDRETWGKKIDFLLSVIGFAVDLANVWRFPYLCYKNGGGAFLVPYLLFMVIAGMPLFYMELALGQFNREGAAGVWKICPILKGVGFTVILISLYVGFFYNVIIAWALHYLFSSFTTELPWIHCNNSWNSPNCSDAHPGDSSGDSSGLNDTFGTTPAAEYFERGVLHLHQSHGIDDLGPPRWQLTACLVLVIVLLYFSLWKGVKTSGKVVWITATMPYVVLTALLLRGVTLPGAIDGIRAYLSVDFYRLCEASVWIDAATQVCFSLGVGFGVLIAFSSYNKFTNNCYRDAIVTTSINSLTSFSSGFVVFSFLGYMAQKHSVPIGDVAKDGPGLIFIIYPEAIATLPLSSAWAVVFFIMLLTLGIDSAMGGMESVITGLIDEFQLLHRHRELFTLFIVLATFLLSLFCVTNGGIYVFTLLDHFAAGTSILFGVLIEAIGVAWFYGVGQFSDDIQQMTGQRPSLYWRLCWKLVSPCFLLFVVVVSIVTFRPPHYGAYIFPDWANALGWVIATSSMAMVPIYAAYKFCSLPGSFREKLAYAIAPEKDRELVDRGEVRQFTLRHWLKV
# Cav32 inh = human Cav3.2 channel inhibition, primary screen | B-score at 10 µM | hit rate 4% among 100,000 | O95180 | AID 449739 | Cav3.2-expressing cells, Fluo-4 calcium fluorescence FDSS; hits give low values;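 active = single-dose well whose peak fluorescence ratio is a statistical outlier from its plate by either plate-standardised score or position-corrected B-score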
# PTK2B oligo ant = Pyk2 (human) oligomerization antagonism; AID 1347419; hit rate 0.83% among 99,000; z-score (the deposit names both 25 µM and 10 µM); Q14289; Q293 cells, Pyk2 FERM NanoBiT luminescence; hits give low values;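 active = Z-score of -3 or lower, scaled per plate to the spread of control and sample wells; inactive = z-score above -3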;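 also: negative z-score means lost luminescence so less FERM oligomerization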
# Phagocytosis inh = macrophage phagocytosis inhibition. hit rate 0.07% among 110,000. J774A.1 macrophage IgG-bead phagocytosis, imaging. inhibition, % at 5 µM. AID 1029;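 active = inhibition above the mean of the plate negative controls plus 5 SD, cut at about 13% in these data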;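 also: phagocytic index as fraction of beads internalized from green versus red external bead signal; plate controls were DMSO negative control for no effect and cytochalasin-D positive control for full effect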
# HIV Rev-RRE inh = disrupts HIV-1 Rev binding to RRE RNA; P05866; Rev peptide-RRE RNA binding, FRET; inhibition, % at 8 µM; hit rate 0.79% among 97,000;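 active = inhibition above the screen-wide mean plus 3 SD, cut at about 35% in these data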;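 also: 0% = median DMSO wells and 100% = median Neomycin B control wells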
# Target sequence (P05866 whole entry, looked up): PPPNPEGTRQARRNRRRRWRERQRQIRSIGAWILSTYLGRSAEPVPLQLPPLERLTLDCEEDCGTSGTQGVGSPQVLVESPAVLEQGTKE
#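 Test system – labelled RRE RNA duplex and labelled Rev peptide · Signal – fluorescein-to-Cy5 FRET, 480 nm excitation · Evaluation – % inhibition of FRET ratio versus controls · Benchmarks – DMSO low control, neomycin B high control · Incubation – 5 min RNA-compound premix plus 15 min binding step, 25 °C · Medium – HEPES pH 7.5 salt buffer with EDTA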
# Measles CPE = protection of cells from measles virus; Measles virus-infected cells, CPE protection, absorbance; hit rate 1.5% among 140,000; protection (pct of control), % at 4 µM; AID 841; in the data active = protection mostly above about 24%, no sharp cut-off; inactive = mostly below about 26%
# * hit, by the source's call; . = no result shown; [ ] = remark or other dose.
SMILES,hDAT+cocaine,Cav32 inh,PTK2B oligo ant,Phagocytosis inh,HIV Rev-RRE inh,Measles CPE
CCC(CC)C(=O)Nc1ccc(Cl)c(Cl)c1,-0.209,-5.17*,-2.18,-1.2,2.1,13.3
CCN(CC)S(=O)(=O)c1cccc(C(=O)N[C@H](C(=O)OCC(=O)Nc2ccccc2)C(C)C)c1,0.121,-9.18*,-1.15,-0.4,12.4,9.2
O=C(O)COc1ccc(NC(=O)c2cccs2)cc1,-0.163,0.998,-0.28,.,9.1,48.4*
COc1cccc(Nc2nnc(SCN3C(=O)c4ccccc4C3=O)s2)c1,.,.,.,-4.3,.,21.2
C=CCc1ccc(OCC(O)CN2CCC(Cc3ccccc3)CC2)c(OC)c1 (stereo not given),0.067,-4.03*,0.49,.,21.0,4.2
CCOc1cc2c(cc1OCC)C(c1ccccc1)N(c1ccccc1)C(=O)C2 (stereo not given),.,.,.,.,.,14.1
CC(=O)Nc1ccc(N/C=C/C(=O)c2ccco2)cc1,0.81,0.493,0.54,6.1,12.4,14.7
COc1ccc([C@H]2C=C3CN(C(=O)OC(C)(C)C)S(=O)(=O)[C@H]3C[C@H]2OC(=O)c2cccs2)cc1,0.406,-1.02,.,.,.,.
CCC(C)NC(=S)N(CCc1ccccc1)Cc1cc2cc(OC)c(OC)cc2[nH]c1=O (stereo not given),.,.,.,-8.7,.,16.1
CSc1ccc(-c2c(C#N)c(N)nc3c2CCCC3)cc1,-1.11,0.954,0.4,0.0,6.5,39.8*
c1ccc(Cn2cc(CNc3ccccc3)nn2)cc1,0.554,-0.605,.,.,.,.
CS(=O)(=O)N(CC(=O)Nc1cc(Cl)ccc1Cl)c1ccccc1Cl,0.262,-4.67*,-0.94,-0.5,10.6,9.3
CCn1c(SCC(=O)N/N=C/C=C\c2ccco2)nc2ccccc21,.,.,.,3.4,.,9.2
COc1ccc(NC(=O)c2cn(-c3ccccc3)nc2-c2cc3ccccc3o2)cc1,0.696,-0.443,-4.5*,.,7.1,5.5
C=CCNC(=O)/C(C#N)=C/c1ccc(OS(=O)(=O)c2ccc(C)cc2)c(OC)c1,.,.,.,-1.8,.,8.9
CCc1sc(NC(=O)c2cc3ccccc3oc2=O)nc1-c1cccs1,.,.,.,-7.4,.,3.1
Cc1ccccc1C(=O)N1CCc2ccccc2C1,-0.287,-0.0696,0.96,1.4,-3.6,17.0
COc1ccc(OC)c(/C(O)=C/C(=O)C(=O)Nc2cc(C)ccc2OC)c1,0.095,-5.55*,-0.02,0.1,8.0,18.9
COC(=O)c1c(NC(=O)CN2CCN(c3ccccc3)CC2)c2c(C)cccc2n1C,0.465,-0.283,0.66,-0.7,0.9,42.5*
CC(C)N(C(=O)CSc1nc2ccccc2n1Cc1ccc(F)cc1)C(C)C,0.0082,-6.31*,-1.59,.,9.9,2.7
CCCOC(=O)C1C2C=CC(C3CC23)C1C(=O)OCC(=O)c1ccccc1 (stereo not given),0.00369,-5.46*,-0.65,-1.4,0.0,6.7
COc1cc(/C=C/C(=O)N2CCOCC2)ccc1OCc1ccccc1,.,.,.,-7.2,.,93.7*
COc1cccc(/C=N/NC(=O)CSc2nnc(C)n2-c2ccccc2)c1O,.,.,0.79,.,1.4,25.8
COc1cc2cc(Oc3ccc4ccc(=O)oc4c3)c(=O)oc2cc1OC(=O)/C=C/c1ccccc1,0.326,0.239,.,.,.,.
Cc1ccc(S(=O)(=O)C(C#N)c2nc3ccccc3nc2N2CCC(C)CC2)cc1 (stereo not given),-1.77,-0.228,0.45,2.6,.,12.5
SMILES,hDAT+cocaine,Cav32 inh,PTK2B oligo ant,Phagocytosis inh,HIV Rev-RRE inh,Measles CPE
Cc1ccc(-n2c(C)cc(-c3csc(N)n3)c2C)cc1,.,.,.,-6.5,.,51.7*
CCOC(=O)c1ccc(N2C(=O)CC(N3CCN(C(=O)c4ccco4)CC3)C2=O)cc1 (stereo not given),2.56*,0.993,1.12,-1.2,4.2,4.3
CCN(CC)S(=O)(=O)c1cccc(NC(=O)Nc2cccc(C(F)(F)F)c2)c1,1.33,-5.84*,-2.46,.,18.9,21.6
COCCN(C(=O)Nc1ccccc1)c1ccccc1C,-0.765,0.527,0.18,.,3.7,57.5*
O=[N+]([O-])c1cccnc1N1CCC(c2cc(-c3ccc(Cl)cc3Cl)n[nH]2)CC1,-0.0837,-0.494,-2.74,-1.5,13.1,6.9
CN(C(=O)c1cccc(Nc2ccc(-c3ccc4c(c3)OCCO4)nn2)c1)C1CCCCC1,2.46,-3.76*,-3.59*,.,10.4,31.7
COc1ccc(-c2oc(NC(C)=O)c(C#N)c2-c2ccc(OC)cc2)cc1,0.175,-0.722,-0.92,-0.1,18.3,19.4
CCc1ccc(OCC(=O)N/N=C\c2ccco2)c([N+](=O)[O-])c1,.,.,.,-4.3,.,3.0
O=C(Cc1ccc(S(=O)(=O)N2CCCCC2)s1)Nc1cccc2ccccc12,.,.,.,-5.3,.,3.4
COc1ccc(CNC(=O)Cn2cc(C(F)(F)F)ccc2=O)cc1,.,.,.,-2.5,.,2.8
CC(SCC(=O)NC12CC3CC(CC(C3)C1)C2)C(=O)O (stereo not given),.,.,.,-5.5,.,8.9
CCOc1ccc2[nH]c(=O)c(C(c3nnnn3Cc3ccco3)N3CCCC(C)C3)cc2c1 (stereo not given),2.49*,-5.89*,-0.09,-1.8,6.1,6.4
Cc1cc(NC(=O)Cn2c(C)nc3ccccc3c2=O)ccc1Br,-0.761,-2.24,-0.19,2.6,2.4,4.1
O=C(CCNC(=O)c1ccc(Cl)cc1)Nc1c(F)c(F)cc(F)c1F,.,.,.,-12.5,.,4.1
Cc1cccc(-c2noc(CN(C(=O)c3ccc4c(c3)OCO4)C(C)C)n2)c1,0.571,-5.14*,-1.8,3.5,5.2,46.0*
CCn1c(SC)nc2c(c1=O)SC(C)C2 (stereo not given),-0.926,0.467,1.1,1.1,.,45.7*
Cc1ccccc1OCCCSc1nc2ccccc2[nH]1,.,.,.,-6.0,.,6.6
Cc1ccc(C(CC(=O)NCc2ccco2)c2ccc(OC(C)C)cc2)cc1 (stereo not given),0.409,-5.1*,-2.96,.,6.0,.
COc1ccccc1CO/N=C/c1cccn1-c1nccc(N(C)C)c1C#N,-0.249,-1.36,-0.06,-1.7,14.9,17.0
CCOC(=O)NC(NCc1ccccc1)(C(F)(F)F)C(F)(F)F,.,.,.,.,.,43.7*
C/C(CC(=O)NCC(C)C)=N\NC(=O)COc1cc(C)c(Br)cc1Br,.,.,.,-10.4,.,17.5
COc1ccccc1NC(=O)N1CCC(c2nc3cc(C)c(C)cc3[nH]2)CC1,-0.0618,-0.574,0.2,.,1.6,19.9
Cc1cc(C(=O)NCC(=O)OC(C(=O)Nc2cc(C(F)(F)F)ccc2Cl)c2ccccc2)ccc1[N+](=O)[O-] (stereo not given),0.0599,-8.98*,-1.69,-0.7,10.5,19.4
CCCCN(CCCC)S(=O)(=O)c1ccc2oc(C(=O)N3CCOCC3)c(C)c2c1,0.681,-4.66*,-0.9,-2.6,-5.6,7.1
Cc1nc2ccccn2c1C(=O)NNS(=O)(=O)c1ccc(C(C)(C)C)cc1,.,.,.,-2.8,.,16.9
Cc1nn(-c2ccccc2)c(C)c1C(=O)OCC(=O)c1c(N)n(CC(C)C)c(=O)n(C)c1=O,-0.0069,-3.84*,-2.36,0.9,.,9.6
CC1(c2nnc(Cc3ccccc3)o2)CC(c2cccnc2)=NO1 (stereo not given),-0.677,0.575,.,.,.,.
C=CCN1C(c2ccccc2)=CS/C1=C(/C#N)c1nnc(N2CCOCC2)n1-c1ccccc1,.,.,.,-1.5,.,52.4*

# High-throughput results (PubChem)
